Screens as filed in PubChem.
Most compounds without a hit are left out; they make up all but 3.7% or so of the library.
KCNQ1 block – human KCNQ1 channel inhibition; CHO-K1 KCNQ1, FluxOR thallium flux fluorescence; active compounds read high; B-score at 10 µM; P51787; actives 1.3% (n = 310,000);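 active = compounds whose thallium flux B-score, printed positive for inhibition, exceeds three library SD while starting fluorescence stays within three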;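 note: channel opened by potassium depolarization with thallium stimulus after 20 min compound exposure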
KCNK3 block – human KCNK3 channel inhibition, primary screen; B-score at 10 µM; CHO-KCNK3 thallium flux, FluxOR fluorescence; active compounds read low; AID 602410; actives 0.84% (n = 340,000); O14649;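 active = B-score under library mean minus 4 SD, starting fluorescence ratio at most library mean plus 5 SD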;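 note: more negative B-score means stronger inhibition of thallium flux through KCNK3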
Target sequence (O14649 whole entry, looked up): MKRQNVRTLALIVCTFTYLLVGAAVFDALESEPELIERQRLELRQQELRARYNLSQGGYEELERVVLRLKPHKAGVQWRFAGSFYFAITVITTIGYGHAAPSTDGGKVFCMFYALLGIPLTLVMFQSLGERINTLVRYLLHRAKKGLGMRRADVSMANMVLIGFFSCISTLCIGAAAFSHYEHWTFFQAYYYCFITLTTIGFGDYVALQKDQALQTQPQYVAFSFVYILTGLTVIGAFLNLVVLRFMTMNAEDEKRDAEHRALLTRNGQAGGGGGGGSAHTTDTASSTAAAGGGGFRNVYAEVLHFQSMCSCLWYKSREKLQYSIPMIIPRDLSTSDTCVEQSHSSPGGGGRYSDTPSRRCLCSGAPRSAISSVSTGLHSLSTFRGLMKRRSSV
KCNK9 block – blocks the human KCNK9 two-pore domain potassium channel; Q9NPC2; HEK293 KCNK9, FluxOR thallium flux fluorescence; active compounds read low; B-score at 10 µM; actives 1.2% (n = 310,000); AID 488922;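 active = ratio B-score over 3 SD below the library mean, with starting fluorescence within 5 SD of its mean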;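 note: negative B-score means less thallium flux so channel inhibition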
hERG protect – hERG (human) protection from proarrhythmic block | Q12809 | actives 0.51% (n = 310,000) | AID 1511 | CHO-hERG, FluxOR thallium flux, dofetilide IC70 present | activation (rescue from dofetilide block), less the hit threshold, % at 10 µM;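 active = activation above the mean of controls blocked by dofetilide plus 5 SD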;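 note: thallium influx through hERG after potassium depolarization seen as dye fluorescence rise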
KCNQ1 pot – potentiators or activators of human KCNQ1 potassium channel | P51787 | CHO-K1 KCNQ1, thallium flux FluxOR fluorescence; active compounds read high | B-score at 10 µM | actives 0.35% (n = 310,000);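 active = fluorescence ratio B-score, a plate-corrected score, at least three library SD, with initial intensity B-score within 5 SD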
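System: CHO-K1 cells stably expressing KCNQ1 / Medium: assay buffer for compound exposure, DMSO matched across wells / Reagent: thallium- and potassium-containing depolarizing buffer / Compound: one concentration, matched DMSO / Incubation: 20 min compound pretreatment at room temperature / Measured by: kinetic FluxOR fluorescence, 10 s baseline plus 110 s post-stimulus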
Kir21 inh – inhibitors of mouse Kir2.1 inward-rectifier potassium channel | P35561 | HEK293-Kir2.1, FluxOR thallium flux fluorescence; active compounds read low | B-score at 10 µM | actives 0.85% (n = 310,000);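 active = fluorescence ratio B-score at or below minus 3 SD of library scores, with starting-brightness B-score within 2 SD, cut at about -4.2 in these data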;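 note: channel flux triggered by added potassium and thallium sulfate stimulus; B-score of peak minus minimum fluorescence over baseline after thallium stimulus; more negative B-score means stronger Kir2.1 block with less thallium influx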
The depositor's hits bear a star; i = inactive; nt = not tested or not shown.

SMILES | KCNQ1 block | KCNK3 block | KCNK9 block | hERG protect | KCNQ1 pot | Kir21 inh
Brc1cccc(OCCN2CCCCC2)c1 | i | i | i | -5 | i | 0.18
Cc1ccc(CN2CCSc3ccc(C(=O)NCCCN4CCOCC4)cc32)cc1 | i | i | i | -17 | i | -3.5
OCC[C@@H]1C[C@H](O)[C@@H](O)[C@]2(Cc3ccccc3O2)O1 | i | i | i | -5 | i | -0.18
CCN(CC)CC(=O)Nc1ccc2c(c1)Nc1ccccc1CC2 | i | i | i | -2 | 8* | -5.6*
O=c1c2ccccc2c(C=NCCc2ccccc2)c(O)n1Cc1ccccc1 | 6* | i | i | -14 | i | -0.22
C=CCNCCOCCOc1ccc(Cl)cc1C(C)(C)C | i | i | i | -10 | i | -11*
O=C(CNC(=O)c1cccc(-n2cnnn2)c1)Nc1ccc(F)c(F)c1 | nt | i | nt | nt | nt | nt
Cc1ccc(S(=O)(=O)N2CCOCC2)cc1NC(=O)CNC(C)c1ccccc1 (configuration not stated) | nt | i | nt | nt | nt | nt
O=C(/C=C/c1ccc(Br)cc1)N1CCN(c2cccc(C(F)(F)F)c2)CC1 | 7* | i | i | -13 | i | 1.3
CCn1cc(Cl)c(C(=O)Nc2nccs2)n1 | i | i | i | -6 | i | 1.4
CCOC(=O)N1C(=O)NC(=O)C1c1ccc(Cl)cc1 (configuration not stated) | nt | i | nt | nt | nt | nt
O=C1CCSc2ccc(Cl)cc2N1Cc1ccccc1 | i | i | i | -5 | i | -1.5
O=C1c2[nH]nc(-c3ccccc3O)c2C(c2ccc(F)cc2)N1Cc1ccco1 (configuration not stated) | 6* | i | i | -21 | i | -0.32
Oc1ccc(-c2csc(-c3ccccc3)n2)cc1O | i | i | i | -20 | i | 2.2
Cc1ccc(NC(=S)N(CCCN2CCCC2)Cc2cccn2Cc2ccc(Cl)cc2)cc1C | i | i | i | -16 | i | -0.84
O=C(Cn1c(CO)nc2ccccc21)NCCc1ccc(F)cc1 | i | i | i | -8 | i | 0.63
NS(=O)(=O)c1ccc(CCNC(=O)C(=O)NCC2OCCN2S(=O)(=O)c2ccc(Cl)cc2)cc1 (configuration not stated) | i | i | i | -10 | i | -0.86
S=c1[nH]c2cc(-c3ccccc3)ccc2o1 | i | i | i | 45* | 63* | 1.7
N#CC1=C(SCC(=O)c2ccc(Cl)cc2)NC2=C(C(=O)CCC2)C1c1ccco1 (configuration not stated) | i | i | i | -16 | i | 1.3
Cc1nc(N2CCC(C)CC2)c2c(C)c(C(=O)Nc3ccccc3C(F)(F)F)sc2n1 | i | i | -7.4* | -14 | i | -1.6
O=C(O)CSc1nnc(SCc2cccc3ccccc23)s1 | i | i | i | -13 | i | 0.44
O=C1c2ccccc2NC(c2cccc([N+](=O)[O-])c2)N1CCc1ccccc1 (configuration not stated) | i | i | -6.6* | -9 | i | 0.39
Cc1ccc(-n2c(C)cc(C3=NNC(=NC4CC4)SC3)c2C)cc1C | 7* | i | i | -24 | i | -2.1
CCNc1nc(CSc2ccccc2)nc2sc(C)c(C)c12 | i | i | i | -4 | i | 0.01
Cc1ccc(C(=O)C(C)OC(=O)Cc2n[nH]c(=O)c3ccccc23)cc1 (configuration not stated) | i | i | i | -8 | i | -1.4
SMILES | KCNQ1 block | KCNK3 block | KCNK9 block | hERG protect | KCNQ1 pot | Kir21 inh
COc1ccc(S(=O)(=O)Nc2ccc(C)c(S(=O)(=O)N3CCOCC3)c2)cc1[N+](=O)[O-] | nt | i | nt | nt | nt | nt
O=C(NCCS(=O)(=O)N1CCN(c2ccccc2F)CC1)c1ccc2c(c1)OCO2 | i | i | i | -13 | i | -0.01
Cc1ccc(C)c(N=Nc2ccc(O)c3ncccc23)c1 | i | i | i | -6 | i | 0.98
O=C(CCC1CCCCC1)NCCN1C2=NC[C@H](Cc3ccccc3)N2C[C@H]1Cc1ccc(O)cc1 | i | i | i | -12 | i | -3.4
OCCN1CCN(CC(O)COc2ccc(C34CC5CC(CC(C5)C3)C4)cc2)CC1 (configuration not stated) | i | i | i | -21 | i | -4.4*
Cc1ccccc1-n1c(SCC(=O)N/N=C/C=C/c2ccccc2[N+](=O)[O-])nc2ccccc2c1=O | i | i | i | -7 | i | 0.14
O=C(NC(=S)Nc1nc(-c2ccc([N+](=O)[O-])cc2)cs1)c1ccco1 | i | i | i | 15* | 21* | -0.09
Cc1ccc(C(C)C)c(OC/C(O)=C(\C#N)c2nc3ccccc3[nH]2)c1 | i | i | i | -7 | i | 0.65
Cc1ccc(C)c(NC(=O)c2ccccc2NS(=O)(=O)c2cc([N+](=O)[O-])ccc2C)c1 | i | i | i | -7 | i | -0.97
CCc1cccc(CC)c1C(O)c1cccnc1 (configuration not stated) | i | i | i | -6 | i | -4.6*
COc1ccc(/C=N/Nc2cc(C)nc3ccccc23)cc1 | i | i | i | -17 | i | -6.6*
CC1(C)Cc2c(ccc3ccccc23)C(=O)N1 | i | i | i | -15 | i | 0.88
Cc1cc(C(=O)CCl)c(C)n1-c1cccc([N+](=O)[O-])c1 | i | i | i | -10 | 11* | -1.2
O=C(Cn1c(CO)nc2ccccc21)NCCc1ccccc1 | i | i | i | 7.3* | i | -1.6
Cc1ccc(C(=O)C2(C)C3c4cc(Br)ccc4OC(=O)C32C(=O)c2ccco2)cc1 (configuration not stated) | i | i | -7.7* | -7 | i | -0.33
COc1ccc(NC(=O)/C(Cl)=C(/Cl)S(=O)(=O)Cc2ccccc2)cn1 | i | i | i | -19 | i | -5*
COc1ccc(/C=N/NC(=O)c2cc(C34CC5CC(CC(C5)C3)C4)[nH]n2)cc1O | 6* | i | i | -12 | i | -0.25
Cc1ccc(Cl)cc1NC(=O)CCS(=O)(=O)c1cccc2nonc12 | i | i | i | -6 | i | -0.86
COc1ccccc1C(=O)O[C@H]1[C@H](Cc2ccccc2)NS(=O)(=O)[C@H]2C[C@@H]3C=C[C@]12O3 | nt | i | nt | nt | nt | nt
COCCCNC(=O)c1ccc2c3c(onc13)-c1ccccc1C2=O | 10* | i | i | -56 | i | -14
CC1CN(S(=O)(=O)c2cccc(C(F)(F)F)c2)CC(C)O1 (configuration not stated) | i | i | i | -9 | i | -4.4*
CCOc1ccc(C(=O)Nc2nnc(C3=COCCO3)o2)cc1 | i | i | i | -2 | i | -1.7
